ChEMBL document CHEMBL4406875, “Design, synthesis and biological evaluation of amino acids-oleanolic acid conjugates as influenza virus inhibitors” (Bioorg Med Chem, 2019)
Calls of active or inactive are those of the source. The rule behind the calls is not given here.

What was measured:
MDCK = assay: Cytotoxicity against dog MDCK cells assessed as cell viability measured at 100 uM after 45 hrs by Celltiter-Glo luminescence assay; type: cell-based, Canis lupus familiaris
Outline: (§1)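 Viability screen of uninfected MDCK cells at 100 μM compound, read by CellTiter-Glo luminescence with DMSO as negative control; triplicate experiments.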

Influenza A virus [1] = assay: Antiviral activity against Influenza A virus A/WSN/33(H1N1) infected in MDCK cells assessed as inhibition of virus-induced cytopathic effect at 100 uM measured after 45 hrs by CellTiter-Glo luminescence assay; type: functional, organism-based; conditions: A/WSN/1933(H1N1)
Outline: (§2)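 Single-concentration screen at 100 μM in MDCK cells infected with A/WSN/33 under the same conditions: 1% FBS DMEM with 1 μg/mL trypsin, MOI 0.1, 45 h. Cytopathic effect was read by CellTiter-Glo luminescence against a DMSO negative control, from triplicate experiments.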

[2] = Cytotoxicity against dog MDCK cells assessed as cell viability measured after 45 hrs by Celltiter-Glo luminescence assay; type: cell-based, Canis lupus familiaris
Outline: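 Non-infected MDCK cells were exposed to compound dilutions and viability was read by CellTiter-Glo luminescence. CC50 is the concentration reducing viability of uninfected cells by 50%, given as the mean of duplicate samples from three independent experiments.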

Influenza A virus H3N2 = assay: Antiviral activity against Influenza A virus A/Texas/50/2012(H3N2) infected in MDCK cells inhibition of virus-induced cytopathic effect measured after 45 hrs by CellTiter-Glo luminescence assay; type: functional, organism-based
Outline: (§3)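 MDCK cells (5,000/well) were seeded one day before infection. Infection medium was high-glucose DMEM with 1% FBS and trypsin (1 μg/mL). Compounds were added at various concentrations and cells infected at MOI 0.1. After 45 h, viability was read by CellTiter-Glo luminescence. IC50 was taken from dose-response curves, as the mean of duplicate samples from three independent experiments.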

[3] = target: Hemagglutinin (Influenza A virus) (UniProt B4URE7); assay: Inhibition of Influenza A virus HA-mediated chicken erythrocytes aggregation incubated for 30 mins
Outline: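 Compound was 2-fold serially diluted in saline from 100 to 1.56 μM and mixed with an equal volume of influenza virus (2 HA units). Chicken red blood cells (1% v/v in saline) were then added. After 30 min at room temperature, erythrocyte aggregation was scored by eye. An anti-HA monoclonal antibody served as positive control.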

[4] = Cytotoxicity against dog MDCK cells assessed as cell viability measured at 100 uM after 45 hrs by Celltiter-Glo luminescence assay relative to control; type: cell-based, Canis lupus familiaris; conditions: read-out: Activity; outline: as §1
Influenza A virus [5] = assay: Antiviral activity against Influenza A virus A/WSN/33(H1N1) infected in MDCK cells assessed as inhibition of virus-induced cytopathic effect at 100 uM measured after 45 hrs by CellTiter-Glo luminescence assay relative to control; type: functional; conditions: A/WSN/1933(H1N1); outline: as §2
Influenza A virus [6] = assay: Antiviral activity against Influenza A virus A/WSN/33(H1N1) infected in MDCK cells assessed as inhibition of virus-induced cytopathic effect measured after 45 hrs by CellTiter-Glo luminescence assay; type: functional, organism-based; conditions: A/WSN/1933(H1N1); outline: as §3

Chain of Hemagglutinin (Influenza A virus) (B4URE7 as listed by the source): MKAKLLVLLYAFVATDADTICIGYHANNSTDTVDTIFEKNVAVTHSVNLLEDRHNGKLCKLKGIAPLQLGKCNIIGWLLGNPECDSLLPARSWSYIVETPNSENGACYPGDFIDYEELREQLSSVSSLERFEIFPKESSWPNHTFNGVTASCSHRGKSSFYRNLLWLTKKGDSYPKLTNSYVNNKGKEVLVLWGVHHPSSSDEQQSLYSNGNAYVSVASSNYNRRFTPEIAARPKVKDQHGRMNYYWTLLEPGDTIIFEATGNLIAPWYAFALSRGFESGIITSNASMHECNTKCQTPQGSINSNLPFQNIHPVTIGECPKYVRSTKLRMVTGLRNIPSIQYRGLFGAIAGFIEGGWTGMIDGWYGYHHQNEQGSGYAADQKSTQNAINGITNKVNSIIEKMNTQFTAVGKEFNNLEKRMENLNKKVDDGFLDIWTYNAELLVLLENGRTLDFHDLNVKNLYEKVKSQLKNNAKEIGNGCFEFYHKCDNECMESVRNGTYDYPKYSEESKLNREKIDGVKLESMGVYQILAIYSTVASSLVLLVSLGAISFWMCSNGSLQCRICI

Row | SMILES | Activity (MDCK) | inhibition (Influenza A virus [1]) | further results
1 | CC1(C)CC[C@]2(C(=O)N[C@@H](Cc3c[nH]cn3)C(=O)O)CC[C@]3(C)C(=CC[C@@H]4[C@@]5(C)CC[C@H](O)C(C)(C)[C@@H]5CC[C@]43C)[C@@H]2C1 | Toxic | Active | 
2 | CC(C)[C@H](NC(=O)[C@]12CCC(C)(C)C[C@H]1C1=CC[C@@H]3[C@@]4(C)CC[C@H](O)C(C)(C)[C@@H]4CC[C@@]3(C)[C@]1(C)CC2)C(=O)O | Toxic | Active | 
3 | COC(=O)[C@@H](NC(=O)[C@]12CCC(C)(C)C[C@H]1C1=CC[C@@H]3[C@@]4(C)CC[C@H](O)C(C)(C)[C@@H]4CC[C@@]3(C)[C@]1(C)CC2)C(C)C | Toxic | Active | 
4 | CC1(C)CC[C@]2(C(=O)N[C@@H](CO)C(=O)O)CC[C@]3(C)C(=CC[C@@H]4[C@@]5(C)CC[C@H](O)C(C)(C)[C@@H]5CC[C@]43C)[C@@H]2C1 | Toxic | Active | 
5 | CC1(C)CC[C@]2(C(=O)NCC(=O)O)CC[C@]3(C)C(=CC[C@@H]4[C@@]5(C)CC[C@H](O)C(C)(C)[C@@H]5CC[C@]43C)[C@@H]2C1 | Toxic | Active | 
6 | CCOC(=O)C1=C[C@@H](OC(CC)CC)[C@H](NC(C)=O)[C@@H](N)C1 [OSELTAMIVIR PHOSPHATE] |  |  | CC50 at 45 h [2]: > 100 µM; IC50 (Influenza A virus H3N2): > 100 µM
7 | CC[C@H](C)[C@H](NC(=O)[C@]12CCC(C)(C)C[C@H]1C1=CC[C@@H]3[C@@]4(C)CC[C@H](O)C(C)(C)[C@@H]4CC[C@@]3(C)[C@]1(C)CC2)C(=O)O | Toxic | Active | 
8 | CC1(C)CC[C@]2(C(=O)N[C@@H](Cc3c[nH]c4ccccc34)C(=O)O)CC[C@]3(C)C(=CC[C@@H]4[C@@]5(C)CC[C@H](O)C(C)(C)[C@@H]5CC[C@]43C)[C@@H]2C1 | Toxic | Active | 
9 | COC(=O)[C@H](CCCNC(=N)N)NC(=O)[C@]12CCC(C)(C)C[C@H]1C1=CC[C@@H]3[C@@]4(C)CC[C@H](O)C(C)(C)[C@@H]4CC[C@@]3(C)[C@]1(C)CC2 | Toxic | Active | 
10 | COC(=O)[C@H](Cc1c[nH]c2ccccc12)NC(=O)[C@]12CCC(C)(C)C[C@H]1C1=CC[C@@H]3[C@@]4(C)CC[C@H](O)C(C)(C)[C@@H]4CC[C@@]3(C)[C@]1(C)CC2 | Toxic | Active | 
11 | CC(C)C[C@H](NC(=O)[C@]12CCC(C)(C)C[C@H]1C1=CC[C@@H]3[C@@]4(C)CC[C@H](O)C(C)(C)[C@@H]4CC[C@@]3(C)[C@]1(C)CC2)C(=O)O | Toxic | Active | 
12 | C[C@@H](O)[C@H](NC(=O)[C@]12CCC(C)(C)C[C@H]1C1=CC[C@@H]3[C@@]4(C)CC[C@H](O)C(C)(C)[C@@H]4CC[C@@]3(C)[C@]1(C)CC2)C(=O)O | Toxic | Active | 
13 | COC(=O)CC[C@H](NC(=O)[C@]12CCC(C)(C)C[C@H]1C1=CC[C@@H]3[C@@]4(C)CC[C@H](O)C(C)(C)[C@@H]4CC[C@@]3(C)[C@]1(C)CC2)C(=O)OC | Toxic | Active | 
14 | C[C@H](NC(=O)[C@]12CCC(C)(C)C[C@H]1C1=CC[C@@H]3[C@@]4(C)CC[C@H](O)C(C)(C)[C@@H]4CC[C@@]3(C)[C@]1(C)CC2)C(=O)O | Toxic | Active | 
15 | COC(=O)C[C@H](NC(=O)[C@]12CCC(C)(C)C[C@H]1C1=CC[C@@H]3[C@@]4(C)CC[C@H](O)C(C)(C)[C@@H]4CC[C@@]3(C)[C@]1(C)CC2)C(=O)OC | Toxic | Active | 
16 | COC(=O)CNC(=O)[C@]12CCC(C)(C)C[C@H]1C1=CC[C@@H]3[C@@]4(C)CC[C@H](O)C(C)(C)[C@@H]4CC[C@@]3(C)[C@]1(C)CC2 | Toxic | Active | 
17 | CC1(C)CC[C@]2(C(=O)N[C@@H](CCCNC(=N)N)C(=O)O)CC[C@]3(C)C(=CC[C@@H]4[C@@]5(C)CC[C@H](O)C(C)(C)[C@@H]5CC[C@]43C)[C@@H]2C1 | Toxic | Active | CC50 at 45 h [2]: > 100 µM; IC50 (Influenza A virus H3N2): 14.1 µM; inhibition [3]: Dose-dependent effect; viability at 45 h, 100 µM [4]: 75%; inhibition at 100 µM (Influenza A virus [5]): 75%; IC50 (Influenza A virus [6]): 6.64 µM

Row | SMILES | Activity (MDCK) | inhibition (Influenza A virus [1]) | further results
18 | CC1(C)CC[C@]2(C(=O)N[C@@H](Cc3ccc(O)cc3)C(=O)O)CC[C@]3(C)C(=CC[C@@H]4[C@@]5(C)CC[C@H](O)C(C)(C)[C@@H]5CC[C@]43C)[C@@H]2C1 | Toxic | Active | 
19 | COC(=O)[C@H](C)NC(=O)[C@]12CCC(C)(C)C[C@H]1C1=CC[C@@H]3[C@@]4(C)CC[C@H](O)C(C)(C)[C@@H]4CC[C@@]3(C)[C@]1(C)CC2 | Toxic | Active | 
20 | COC(=O)[C@H](Cc1c[nH]cn1)NC(=O)[C@]12CCC(C)(C)C[C@H]1C1=CC[C@@H]3[C@@]4(C)CC[C@H](O)C(C)(C)[C@@H]4CC[C@@]3(C)[C@]1(C)CC2 | Toxic | Active | 
21 | CC1(C)CC[C@]2(C(=O)O)CC[C@]3(C)C(=CC[C@@H]4[C@@]5(C)CC[C@H](O)C(C)(C)[C@@H]5CC[C@]43C)[C@@H]2C1 |  | Active | 
22 | COC(=O)[C@H](Cc1ccc(O)cc1)NC(=O)[C@]12CCC(C)(C)C[C@H]1C1=CC[C@@H]3[C@@]4(C)CC[C@H](O)C(C)(C)[C@@H]4CC[C@@]3(C)[C@]1(C)CC2 | Toxic | Active | 
23 | COC(=O)[C@H](Cc1ccccc1)NC(=O)[C@]12CCC(C)(C)C[C@H]1C1=CC[C@@H]3[C@@]4(C)CC[C@H](O)C(C)(C)[C@@H]4CC[C@@]3(C)[C@]1(C)CC2 | Toxic | Active | 
24 | CC[C@H](C)[C@H](NC(=O)[C@]12CCC(C)(C)C[C@H]1C1=CC[C@@H]3[C@@]4(C)CC[C@H](O)C(C)(C)[C@@H]4CC[C@@]3(C)[C@]1(C)CC2)C(=O)OC | Toxic | Active | 
25 | CC1(C)CC[C@]2(C(=O)N3CCC[C@H]3C(=O)O)CC[C@]3(C)C(=CC[C@@H]4[C@@]5(C)CC[C@H](O)C(C)(C)[C@@H]5CC[C@]43C)[C@@H]2C1 | Toxic | Active | 
26 | COC(=O)[C@H](CCSC)NC(=O)[C@]12CCC(C)(C)C[C@H]1C1=CC[C@@H]3[C@@]4(C)CC[C@H](O)C(C)(C)[C@@H]4CC[C@@]3(C)[C@]1(C)CC2 | Toxic | Active | 
27 | COC(=O)[C@@H]1CCCN1C(=O)[C@]12CCC(C)(C)C[C@H]1C1=CC[C@@H]3[C@@]4(C)CC[C@H](O)C(C)(C)[C@@H]4CC[C@@]3(C)[C@]1(C)CC2 | Toxic | Active | 
28 | COC(=O)[C@H](CC(C)C)NC(=O)[C@]12CCC(C)(C)C[C@H]1C1=CC[C@@H]3[C@@]4(C)CC[C@H](O)C(C)(C)[C@@H]4CC[C@@]3(C)[C@]1(C)CC2 | Toxic | Active | 
29 | COC(=O)[C@@H](NC(=O)[C@]12CCC(C)(C)C[C@H]1C1=CC[C@@H]3[C@@]4(C)CC[C@H](O)C(C)(C)[C@@H]4CC[C@@]3(C)[C@]1(C)CC2)[C@@H](C)O | Toxic | Active | 
30 | CSCC[C@H](NC(=O)[C@]12CCC(C)(C)C[C@H]1C1=CC[C@@H]3[C@@]4(C)CC[C@H](O)C(C)(C)[C@@H]4CC[C@@]3(C)[C@]1(C)CC2)C(=O)O | Toxic | Active | 
31 | COC(=O)[C@H](CO)NC(=O)[C@]12CCC(C)(C)C[C@H]1C1=CC[C@@H]3[C@@]4(C)CC[C@H](O)C(C)(C)[C@@H]4CC[C@@]3(C)[C@]1(C)CC2 | Toxic | Active | 
32 | CC1(C)CC[C@]2(C(=O)N[C@@H](CC(=O)O)C(=O)O)CC[C@]3(C)C(=CC[C@@H]4[C@@]5(C)CC[C@H](O)C(C)(C)[C@@H]5CC[C@]43C)[C@@H]2C1 | Toxic | Active | 
33 | CC1(C)CC[C@]2(C(=O)N[C@@H](CCC(=O)O)C(=O)O)CC[C@]3(C)C(=CC[C@@H]4[C@@]5(C)CC[C@H](O)C(C)(C)[C@@H]5CC[C@]43C)[C@@H]2C1 | Toxic | Active | 
34 | CC1(C)CC[C@]2(C(=O)N[C@@H](Cc3ccccc3)C(=O)O)CC[C@]3(C)C(=CC[C@@H]4[C@@]5(C)CC[C@H](O)C(C)(C)[C@@H]5CC[C@]43C)[C@@H]2C1 | Toxic | Active | 
